Source: ChEMBL document CHEMBL2424525, “Synthesis of 3'-azido-2',3'-dideoxy-5-fluorouridine phosphoramidates and evaluation of their anticancer activity” (Eur J Med Chem, 2013)

Columns and labels:
Type in all cases: functional, cell-based
MCF7 = assay: Cytotoxicity against human MCF7 cells after 72 hrs by SRB assay; conditions: MCF7, 72 h
How it was run: (§1)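 SRB assay. HeLa and KB cells were grown in RPMI 1640 and MCF-7 cells in DMEM. Cells were fixed with 50% trichloroacetic acid for 1 h at 4 °C, then washed with distilled water. Unbound dye was removed with 1% acetic acid and plates were air dried overnight. OD read at 490 nm. Survival was taken as % absorbance of untreated control. Cytarabine served as internal standard. Three independent experiments.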

KB = assay: Cytotoxicity against human KB cells after 72 hrs by SRB assay; how it was run: as §1
HeLa = assay: Cytotoxicity against human HeLa cells after 72 hrs by SRB assay; how it was run: as §1

| SMILES | IC50 (MCF7) | IC50 (KB) | IC50 (HeLa) |
| --- | --- | --- | --- |
| [N-]=[N+]=N[C@H]1C[C@H](n2cc(F)c(=O)[nH]c2=O)O[C@@H]1CO | 10.3 µM | 8.11 µM | 11.1 µM |
| [N-]=[N+]=NCCCCNP(=O)(OC[C@H]1O[C@@H](n2cc(F)c(=O)[nH]c2=O)C[C@@H]1N=[N+]=[N-])Oc1ccc(Cl)cc1 (stereo not given in full) | 22.4 µM | 46.6 µM | 35.5 µM |
| COC(=O)[C@H](C)NP(=O)(OC[C@H]1O[C@@H](n2cc(F)c(=O)[nH]c2=O)C[C@@H]1N=[N+]=[N-])Oc1ccc(Cl)cc1 (stereo not given in full) | 38.4 µM | > 100 µM | 38.4 µM |
| CNP(=O)(OC[C@H]1O[C@@H](n2cc(F)c(=O)[nH]c2=O)C[C@@H]1N=[N+]=[N-])Oc1ccc(Cl)cc1 (stereo not given in full) | 4.42 µM | 8.64 µM | 8.43 µM |
| CCNP(=O)(OC[C@H]1O[C@@H](n2cc(F)c(=O)[nH]c2=O)C[C@@H]1N=[N+]=[N-])Oc1ccc(Cl)cc1 (stereo not given in full) | 1.88 µM | 1.64 µM | 1.64 µM |
| [N-]=[N+]=N[C@H]1C[C@H](n2cc(F)c(=O)[nH]c2=O)O[C@@H]1COP(=O)(NCC(F)(F)F)Oc1ccc(Cl)cc1 (stereo not given in full) | 23.9 µM | 40.5 µM | 43.9 µM |
| CCCNP(=O)(OC[C@H]1O[C@@H](n2cc(F)c(=O)[nH]c2=O)C[C@@H]1N=[N+]=[N-])Oc1ccc(Cl)cc1 (stereo not given in full) | 27.2 µM | 26.9 µM | 25.9 µM |
| C=CCNP(=O)(OC[C@H]1O[C@@H](n2cc(F)c(=O)[nH]c2=O)C[C@@H]1N=[N+]=[N-])Oc1ccc(Cl)cc1 (stereo not given in full) | 10.4 µM | 8.59 µM | 9.98 µM |
| C#CCNP(=O)(OC[C@H]1O[C@@H](n2cc(F)c(=O)[nH]c2=O)C[C@@H]1N=[N+]=[N-])Oc1ccc(Cl)cc1 (stereo not given in full) | 5.41 µM | 3.81 µM | 4.21 µM |
| [N-]=[N+]=NCCCNP(=O)(OC[C@H]1O[C@@H](n2cc(F)c(=O)[nH]c2=O)C[C@@H]1N=[N+]=[N-])Oc1ccc(Cl)cc1 (stereo not given in full) | 33.1 µM | 99.3 µM | 96.2 µM |
| CCCCNP(=O)(OC[C@H]1O[C@@H](n2cc(F)c(=O)[nH]c2=O)C[C@@H]1N=[N+]=[N-])Oc1ccc(Cl)cc1 (stereo not given in full) | 41.8 µM | 38.7 µM | 32.9 µM |
| Nc1ccn([C@@H]2O[C@H](CO)[C@@H](O)[C@@H]2O)c(=O)n1 [CYTARABINE] |  |  | 3.54 µM |
| O=c1[nH]c(=O)n([C@H]2C[C@H](O)[C@@H](CO)O2)cc1F [FLOXURIDINE] | 12.2 µM | 8.69 µM | 6.5 µM |
| O=c1[nH]cc(F)c(=O)[nH]1 [FLUOROURACIL] | 6.53 µM | 4.84 µM | 6.23 µM |
